Experimental findings from ChEMBL document CHEMBL4808178 (J Med Chem, 2021) are described below.

Structures are written as SMILES. Calls of active or inactive are those of the source. The calls are words filed in the database; no cut-off is given here.

Test [1] concerns HCT-116. The test is described as follows: Cytotoxicity against human HCT-116 cells assessed as reduction in cell viability incubated for 72 hrs by MTT assay. Type of test: functional, cell-based. The settings on record: HCT-116, 72 h. The method, boiled down: (§1)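 About 5 × 10³ cells/well, seeded overnight at 37 °C, 5% CO₂, in DMEM or RPMI-1640 with 10% FBS and antibiotics. DMSO-dissolved compounds diluted in medium, exposure 72 h.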
For orientation: Tetrazolium dyes change colour on reduction, which living cells bring about.

Another test relates to PC-3. Description: Cytotoxicity against human PC3 cells assessed as reduction in cell viability incubated for 72 hrs by MTT assay. As to conditions: PC-3, 72 h. It is filed as functional, cell-based. The method, boiled down: as §1
Another test relates to T-24. The test is described as follows: Cytotoxicity against human T24 cells assessed as reduction in cell viability incubated for 72 hrs by MTT assay. Type of test: functional, cell-based. As to conditions: T-24, 72 h. The method, boiled down:
as §1

The test system of a further test is MCF7. Description: Cytotoxicity against human MCF7 cells assessed as reduction in cell viability incubated for 72 hrs by MTT assay. Type of test: functional, cell-based. The settings on record: MCF7, 72 h. The method, boiled down: as §1
For another test, the system named is L02. The test is described as follows: Cytotoxicity against human L02 cells assessed as reduction in cell viability incubated for 72 hrs by MTT assay. The settings on record: L02, 72 h. It is filed as cell-based. The method, boiled down: as §1
The subject of the next test is HT-29. Description: Cytotoxicity against human HT-29 cells assessed as reduction in cell viability incubated for 72 hrs by MTT assay. Type of test: functional, cell-based. The settings on record: HT-29, 72 h.
In test [2] the target is Dual specificity protein kinase CLK2 (Homo sapiens, UniProt P49760). Description: Inhibition of human CLK2 incubated for 2 hrs.
Chain of Dual specificity protein kinase CLK2 (P49760 whole entry): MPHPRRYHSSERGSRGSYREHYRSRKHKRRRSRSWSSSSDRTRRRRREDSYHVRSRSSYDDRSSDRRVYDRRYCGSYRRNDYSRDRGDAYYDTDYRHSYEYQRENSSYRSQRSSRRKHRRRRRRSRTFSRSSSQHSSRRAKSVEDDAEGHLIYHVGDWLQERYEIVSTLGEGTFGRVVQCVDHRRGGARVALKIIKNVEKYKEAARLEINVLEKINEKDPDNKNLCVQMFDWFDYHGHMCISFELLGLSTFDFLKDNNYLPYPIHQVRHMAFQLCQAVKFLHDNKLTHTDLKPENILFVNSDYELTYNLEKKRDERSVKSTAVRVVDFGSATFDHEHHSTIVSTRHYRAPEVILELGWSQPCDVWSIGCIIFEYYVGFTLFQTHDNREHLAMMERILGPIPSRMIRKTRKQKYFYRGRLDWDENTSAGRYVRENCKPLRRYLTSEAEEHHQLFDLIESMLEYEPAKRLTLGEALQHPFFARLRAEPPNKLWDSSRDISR
Test [3] concerns HCT-116. Description: Inhibition of cell stemness in human HCT116 cells assessed as morphological alterations at 5 uM after 10 days by microscopic analysis. It is filed as functional, cell-based. The settings on record: time 10.0 day. The method, boiled down: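 Sorted ALDH⁺ HCT-116 cells, 800/well, in serum-free DMEM with B27 (1:50), EGF 20 ng/mL, β-FGF 10 ng/mL; co-incubated with compound (5 μM) or DMSO vehicle for 10 days; sphere number, diameter and morphology scored from microscopy images; mean ± SD, n = 3.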

The subject of test [4] is HCT-116. Description: Inhibition of cell stemness in human HCT116 cells assessed as inhibition of CD44+/CD133+ expression at 20 uM after 24 hrs by flow cytometry analysis. It is filed as functional. The method, boiled down:
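ALDH⁺ HCT-116 subpopulation sorted by flow cytometry; 2 × 10⁵ cells/well seeded overnight at 37 °C, 5% CO₂; treated 20 μM for 24 h (vehicle DMSO); stained with PE anti-CD133 and FITC anti-CD44 30 min; CD44⁺/CD133⁺ read by flow cytometry.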

Regarding `O=C(OCC(F)F)c1ccc2c(c1)nc(Nc1cccc(Cl)c1)c1ccncc12`, the IC50 in the test on HCT-116 [1] stood at 7.52 µM; in the test on PC-3, 22.1 µM; with T-24, 22.7 µM; with MCF7, 9.85 µM; with L02 it was 83.9 µM; in the test with HT-29, 8.09 µM. This compound also yielded an IC50 in [2] of 1.54 nM.
Turning to `CS(=O)(=O)NC(=O)c1ccc2c(c1)nc(Nc1cccc(Cl)c1)c1ccncc12`, the IC50 in the test with HCT-116 [1] came out at 13.2 µM; in the test with PC-3 it was 4.16 µM; in the test with T-24 it was 23.5 µM; in the test on MCF7 it was 12.2 µM; in the test with L02, 28.4 µM; in the test on HT-29, 17.8 µM.
`O=C(NCCCO)c1ccc2c(c1)nc(Nc1cccc(Cl)c1)c1ccncc12`: the IC50 in the test on HCT-116 [1] turned out to be 13.7 µM; with PC-3 it was 8.94 µM; with T-24, 18.8 µM; in the test on MCF7, 7.71 µM; in the test with L02, 74.2 µM; with HT-29 it was 11.8 µM.
As to `COC(=O)CCCNC(=O)c1ccc2c(c1)nc(Nc1cccc(Cl)c1)c1ccncc12`, the IC50 is 5.91 µM in the test with HCT-116 [1]; 4.89 µM with PC-3; 12.9 µM in the test with T-24; 19.8 µM with MCF7; 89.1 µM in the test with L02; 20.6 µM with HT-29.
In the case of `O=C(OCCO)c1ccc2c(c1)nc(Nc1cccc(Cl)c1)c1ccncc12`, the IC50 in the test with HCT-116 [1] was 10.9 µM; in the test with PC-3, 9.15 µM; in the test on T-24, 16.6 µM; in the test with MCF7 it was 15.2 µM; with L02 it was 45.1 µM; in the test on HT-29, 10.9 µM. The compound also had an IC50 in test [2] of 2.38 nM.
On to `CC(=O)c1cc2c(o1)C(=O)c1ccccc1C2=O` [NAPABUCASIN], for which, in the test on HCT-116 [3], the inhibition result was “Active”. Moreover, the inhibition at 20 µM in the test with HCT-116 [4] was found to be 89%.
For the compound `O=C(OCCI)c1ccc2c(c1)nc(Nc1cccc(Cl)c1)c1ccncc12`, the IC50 was determined as 17.7 µM with HCT-116 [1]; 10 µM in the test on PC-3; 17.5 µM in the test on T-24; 10.7 µM in the test on MCF7; 43.5 µM in the test with L02; 17.1 µM in the test on HT-29. For the same compound, the IC50 in [2] was 1.69 nM.
For the compound `O=C(OCCOCCOCCO)c1ccc2c(c1)nc(Nc1cccc(Cl)c1)c1ccncc12`, the IC50 in the test with HCT-116 [1] is 9.71 µM; in the test with PC-3, 19.2 µM; in the test with T-24, 14.1 µM; in the test with MCF7, 13.6 µM; in the test with L02 it was 30.7 µM; in the test on HT-29, 12.6 µM.
In the case of `O=C(NCCN1CCOCC1)c1ccc2c(c1)nc(Nc1cccc(Cl)c1)c1ccncc12`, the IC50 in the test on HCT-116 [1] was 7.98 µM; with PC-3, 3.28 µM; in the test on T-24, 8.73 µM; with MCF7, 11 µM; in the test on L02, 37.8 µM; in the test on HT-29, 13.4 µM. In test [2], the IC50 was found to be 21.9 nM.
For `O=C(NCCN1CCCC1)c1ccc2c(c1)nc(Nc1cccc(Cl)c1)c1ccncc12`, the IC50 in the test on HCT-116 [1] stood at 8.79 µM; in the test with PC-3, 10.1 µM; with T-24, 3.23 µM; in the test on MCF7, 8.6 µM; with L02, 16 µM; with HT-29, 7.94 µM.
Regarding `COC(=O)CCNC(=O)c1ccc2c(c1)nc(Nc1cccc(Cl)c1)c1ccncc12`, the IC50 with HCT-116 [1] was 8.13 µM; in the test on PC-3, 9.94 µM; in the test with T-24, 10.7 µM; in the test on MCF7, 4.51 µM; in the test on L02, greater than 200 µM; with HT-29 it was 3.52 µM. The compound further registered a half-maximal inhibitory concentration (IC50) in [2] of 9.7 nM.
For the compound `O=C(NCC(F)F)c1ccc2c(c1)nc(Nc1cccc(Cl)c1)c1ccncc12`, the IC50 in the test on HCT-116 [1] is 16.5 µM; with PC-3 it was 6.12 µM; in the test with T-24, 18.1 µM; with MCF7, 10.4 µM; in the test on L02, 18.4 µM.
With `NCCCNC(=O)c1ccc2c(c1)nc(Nc1cccc(Cl)c1)c1ccncc12`, the concentration for half-maximal inhibition (IC50) in the test with HCT-116 [1] amounted to 15.9 µM; in the test with PC-3 it was 14.1 µM; in the test on T-24 it was 37.3 µM; in the test on MCF7, 19.7 µM; in the test on L02, 85 µM; with HT-29 it was 9.87 µM.
`O=C(OCCF)c1ccc2c(c1)nc(Nc1cccc(Cl)c1)c1ccncc12`: the IC50 in the test with HCT-116 [1] was found to be 4.28 µM; in the test with PC-3, 6.4 µM; with T-24 it was 5.91 µM; with MCF7 it was 5.98 µM; in the test with L02 it was 57.8 µM; with HT-29, 7.8 µM. Further, in test [2], the IC50 stood at 1.06 nM.
As to `O=C(O)CCCNC(=O)c1ccc2c(c1)nc(Nc1cccc(Cl)c1)c1ccncc12`, the IC50 with HCT-116 [1] worked out at 24.8 µM; with PC-3, 4.2 µM; with T-24, 21.1 µM; in the test on MCF7 it was 19.6 µM; in the test with L02 it was 32.2 µM; with HT-29, 14.5 µM.
With `O=C(NCCBr)c1ccc2c(c1)nc(Nc1cccc(Cl)c1)c1ccncc12`, the IC50 with HCT-116 [1] was 28.1 µM; in the test with PC-3 it was 8.76 µM; in the test on T-24, 8.95 µM; in the test on MCF7, 14.9 µM; in the test on L02 it was 66.7 µM; in the test on HT-29, 8.01 µM. In test [2], this compound came in with an IC50 of 24.7 nM.
Turning to `C#CCNC(=O)c1ccc2c(c1)nc(Nc1cccc(Cl)c1)c1ccncc12`, the IC50 in the test on HCT-116 [1] came out at 21.2 µM; with PC-3, 7.6 µM; in the test with T-24, 18.5 µM; in the test with MCF7 it was 13.9 µM; with L02, 28.4 µM; with HT-29 it was 16.4 µM.
On to `O=C(O)CCNC(=O)c1ccc2c(c1)nc(Nc1cccc(Cl)c1)c1ccncc12`, for which the IC50 was determined as 4.6 µM in the test with HCT-116 [1]; 16.2 µM with PC-3; 24.4 µM with T-24; 24.6 µM in the test on MCF7; 72.8 µM in the test on L02; 19.9 µM in the test on HT-29.
On to `O=C(NCCN1CCCCC1)c1ccc2c(c1)nc(Nc1cccc(Cl)c1)c1ccncc12`, for which the IC50 in the test with HCT-116 [1] was 8.6 µM; in the test on PC-3 it was 6.08 µM; with T-24, 3.24 µM; in the test with MCF7, 3.74 µM; in the test on L02 it was 14.3 µM; in the test with HT-29, 13.8 µM.
In the case of `O=C(NO)c1ccc2c(c1)nc(Nc1cccc(Cl)c1)c1ccncc12`, the IC50 with HCT-116 [1] was determined as 8.62 µM; in the test with PC-3, 15.1 µM; in the test on T-24 it was 3.89 µM; in the test on MCF7, 7.66 µM; in the test on L02, 21.4 µM; with HT-29, 9.98 µM.
In the case of `O=C(OCCC(Cl)Cl)c1ccc2c(c1)nc(Nc1cccc(Cl)c1)c1ccncc12`, the IC50 with HCT-116 [1] amounted to 20.8 µM; with PC-3, 13.5 µM; in the test on T-24, 20.6 µM; in the test with MCF7, 14.2 µM; with L02 it was 22 µM; in the test on HT-29, 18.4 µM.
Turning to `CN(C)CCNC(=O)c1ccc2c(c1)nc(Nc1cccc(Cl)c1)c1ccncc12`, the IC50 was found to be 12.8 µM in the test on HCT-116 [1]; 11.1 µM with PC-3; 5.93 µM in the test on T-24; 6.01 µM in the test on MCF7; 17.3 µM in the test with L02; 5.08 µM in the test on HT-29.
As to `O=C(OCCc1ccccn1)c1ccc2c(c1)nc(Nc1cccc(Cl)c1)c1ccncc12`, the IC50 in the test on HCT-116 [1] amounted to 6.91 µM; in the test with PC-3, 11 µM; in the test with T-24, 22.5 µM; with MCF7, 10.1 µM; in the test with L02, 24.9 µM; in the test with HT-29 it was 9.52 µM.
As for `NCCNC(=O)c1ccc2c(c1)nc(Nc1cccc(Cl)c1)c1ccncc12`, the half-inhibitory concentration (IC50) in the test with HCT-116 [1] worked out at 7.26 µM; in the test with PC-3, 5.48 µM; with T-24, 14.4 µM; in the test with MCF7 it was 4.88 µM; in the test on L02, 111 µM; in the test with HT-29, 11.4 µM. For the same compound, 19.6 nM corresponded to half-maximal inhibition in [2] (IC50).

The term IC50 denotes the concentration at which inhibition is half-maximal. Usually inhibition stands for the drop in the measured response relative to a control, in per cent.
